Results: ChEMBL document CHEMBL2346559, “Optimization of benzoxazole-based inhibitors of Cryptosporidium parvum inosine 5'-monophosphate dehydrogenase” (J Med Chem, 2013)

Legend:
[1] = target: T1, Inosine-5'-monophosphate dehydrogenase (Cryptosporidium parvum, UniProt Q8T6T2); experiment: Inhibition of Cryptosporidium parvum N-terminal His6-tagged IMPDH-mediated NADH production expressed in Escherichia coli BL21(DE3) preincubated for 5 mins prior to substrate addition by fluorescence assay
T1 sequence (Q8T6T2 whole entry): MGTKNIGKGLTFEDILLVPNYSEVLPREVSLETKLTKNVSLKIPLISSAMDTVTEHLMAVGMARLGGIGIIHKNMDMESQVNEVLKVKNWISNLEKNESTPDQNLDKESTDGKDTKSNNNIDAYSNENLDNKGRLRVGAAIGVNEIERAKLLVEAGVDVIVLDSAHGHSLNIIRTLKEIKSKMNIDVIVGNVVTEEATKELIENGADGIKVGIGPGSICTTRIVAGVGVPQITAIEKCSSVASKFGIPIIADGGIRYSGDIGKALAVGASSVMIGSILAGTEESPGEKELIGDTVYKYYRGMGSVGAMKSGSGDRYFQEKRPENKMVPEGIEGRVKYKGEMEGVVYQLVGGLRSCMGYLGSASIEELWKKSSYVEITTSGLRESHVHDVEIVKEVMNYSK

[2] = target: Inosine-5'-monophosphate dehydrogenase 2 (Homo sapiens, UniProt P12268); experiment: Inhibition of human IMPDH2
[3] = tested on: Toxoplasma gondii; experiment: Antiparasitic activity against wild-type Toxoplasma gondii expressing eukaryotic IMPDH; assay type: functional, organism-based
[4] = tested on: Toxoplasma gondii; experiment: Antiparasitic activity against transgenic Toxoplasma gondii expressing Cryptosporidium parvum IMPDH; assay type: functional, organism-based
In short: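 Engineered T. gondii strain that depends on CpIMPDH for guanine nucleotide synthesis, run alongside the wild-type RH strain, whose native eukaryotic IMPDH also gauges host-cell cytotoxicity. Antiparasitic EC50 is the average of three independent determinations unless otherwise stated, with some values from two determinations.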

[5] = target: T1, Inosine-5'-monophosphate dehydrogenase; experiment: Inhibition of Cryptosporidium parvum N-terminal His6-tagged IMPDH-mediated NADH production expressed in Escherichia coli BL21(DE3) preincubated for 5 mins prior to substrate addition by fluorescence assay in presence of BSA
In short: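 Same CpIMPDH fluorescence assay (10 nM enzyme, 300 μM NAD, 150 μM IMP, pH 8.0 Tris buffer, 25 °C, 5 min inhibitor preincubation), run with 0.05% fatty-acid-free BSA added to gauge nonspecific protein binding. Quadruplicate points; IC50 averaged over three determinations.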

[6] = tested on: Toxoplasma gondii; experiment: Selectivity ratio of EC50 for wild-type Toxoplasma gondii to EC50 for Toxoplasma gondii expressing Cryptosporidium parvum IMPDH; assay type: functional
[7] = tested on: Liver; experiment: Half life in mouse liver microsomes by LC/MS/MS analysis in presence of NADPH; assay type: ADME, Microsome
In short: (§1)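 Incubation with mouse liver microsomes at 37 °C, with and without NADPH. Percent of compound remaining measured at several time points; half-life from a fit to first-order decay.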

[8] = tested on: Liver; experiment: Half life in mouse liver microsomes by LC/MS/MS analysis; assay type: ADME, Microsome; in short: as §1
[9] = Cytotoxicity against African green monkey COS cells after 3 days by Alamar blue assay; assay type: cell-based; details: chlorocebus aethiops, read-out: LD50
In short: (§2)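 Tested in parallel against HeLa, HEK293, COS and CHO cells. Viability was read as metabolic activity by alamarBlue and expressed as LD50.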

[10] = Cytotoxicity against human HEK293 cells after 3 days by Alamar blue assay; assay type: cell-based; details: read-out: LD50; in short: as §2
[11] = Cytotoxicity against human HeLa cells after 3 days by Alamar blue assay; assay type: cell-based; details: read-out: LD50; in short: as §2
[12] = Cytotoxicity against CHO cells after 3 days by Alamar blue assay; assay type: cell-based, Cricetulus griseus; details: chinese hamster, read-out: LD50; in short: as §2

| SMILES | IC50 [1] [nM] | IC50 [2] [nM] | EC50 [3] [nM] | EC50 [4] [nM] | IC50 [5] [nM] | Ratio EC50 [6] | also measured |
| --- | --- | --- | --- | --- | --- | --- | --- |
| CC(C)(Oc1ccc(Cl)cc1)C(=O)Nc1ccc2oc(-c3ccncc3)nc2c1 | > 5000 | > 5000 |  |  |  |  |  |
| CC(C(=O)Nc1ccc2oc(-c3ccncc3)nc2c1)c1ccccc1 (stereo not given) | 120 | > 5000 | 5000 | 2500 | 130 |  |  |
| CC(Cc1ccccc1)C(=O)Nc1ccc2oc(-c3ccncc3)nc2c1 (stereo not given) | > 5000 | > 5000 |  |  |  |  |  |
| CC(Oc1ccc(Cl)cc1Cl)C(=O)Nc1ccc2oc(-c3ccccn3)nc2c1 (stereo not given) | 210 | > 5000 |  |  | 800 |  |  |
| CC(Oc1ccccc1)C(=O)Nc1ccc2oc(-c3ccncc3)nc2c1 (stereo not given) | 40 | > 5000 | 7000 | 4000 | 50 | 2 |  |
| C[C@@H](Oc1cccc2ccccc12)C(=O)Nc1ccc2oc(-c3ccncc3)nc2c1 | 400 | > 5000 |  |  | 380 |  |  |
| C[C@H](Nc1cccc2ccccc12)C(=O)Nc1ccc2oc(-c3ccncc3)nc2c1 | 14 | > 5000 |  |  |  |  | t1/2 [7]: 18 min; t1/2 [8]: 27 min |
| CC(NC(=O)c1ccc2oc(-c3ccncc3)nc2c1)c1ccccc1 (stereo not given) | > 5000 | > 5000 |  |  |  |  |  |
| C[C@H](Oc1cccc2ccccc12)C(=O)Nc1ccc2oc(-c3ccncc3)nc2c1 |  | > 5000 | 2200 | 400 | 8 | 5 | t1/2 [7]: 30 min |
| C[C@H](Oc1cccc2ccccc12)C(=O)N(C)c1ccc2oc(-c3cncs3)nc2c1 | > 5000 | > 5000 |  |  |  |  |  |
| COc1cccc(O[C@@H](C)C(=O)Nc2ccc3oc(-c4ccncc4)nc3c2)c1OC | 50 | > 5000 | 21000 | 700 | 60 | 30 |  |
| C[C@H](Oc1cccc(Cl)c1Cl)C(=O)Nc1cccc(NC(=O)c2ccncc2)c1 | > 5000 | > 5000 |  |  |  |  |  |
| CC(Oc1ccccc1)c1cn(-c2ccc3oc(-c4cncs4)nc3c2)nn1 (stereo not given) | > 5000 | > 5000 |  |  |  |  |  |
| CC(Oc1cccc2ccccc12)C(=O)Nc1ccc2oc(-c3ncccn3)nc2c1 (stereo not given) | > 5000 | > 5000 |  |  |  |  |  |
| CC(Oc1cccc2ccccc12)C(=O)Nc1ccc2oc(-c3ccncc3)nc2c1 (stereo not given) | 9 | > 5000 | 2400 | 200 | 14 | 34 |  |
| CC(Nc1cccc(Cl)c1Cl)C(=O)Nc1ccc2oc(-c3ccncc3)nc2c1 (racemic) | 2 | > 5000 |  | 20 |  |  |  |
| CC(Oc1ccc(Cl)c2ccccc12)C(=O)Nc1ccc2oc(-c3cncs3)nc2c1 (stereo not given) | 28 | > 5000 | 5000 | 2000 | 70 | 3 |  |
| C[C@H](Oc1cccc(Cl)c1Cl)C(=O)Nc1ccc2oc(-c3ccncc3)nc2c1 | 1.2 | > 5000 | 5000 | 300 | 3.5 | 16 | t1/2 [7]: 9 min; t1/2 [8]: 12 min |

| SMILES | IC50 [1] [nM] | IC50 [2] [nM] | EC50 [3] [nM] | EC50 [4] [nM] | IC50 [5] [nM] | Ratio EC50 [6] | also measured |
| --- | --- | --- | --- | --- | --- | --- | --- |
| CC(Oc1ccccc1)C(=O)Nc1ccc2nc(-c3ccncc3)[nH]c2c1 (stereo not given) | > 5000 | > 5000 | 9000 | 9000 |  | 1 |  |
| C[C@H](C(=O)Nc1ccc2oc(-c3ccncc3)nc2c1)c1ccccc1 | > 5000 | > 5000 |  |  |  |  |  |
| C[C@H](Oc1cccc(Cl)c1Cl)C(=O)Nc1ccc2oc(-c3nccs3)nc2c1 | 17 | > 5000 | 2200 | 300 | 30 | 7 |  |
| CC(Oc1cccc(Cl)c1)C(=O)Nc1ccc2oc(-c3ccncc3)nc2c1 (stereo not given) | 20 | > 5000 | 1100 | 500 | 32 | 2 |  |
| CC(Oc1ccc(Cl)c2ccccc12)C(=O)Nc1ccc2oc(-c3ccncc3)nc2c1 (stereo not given) | 27 | > 5000 |  |  | 53 |  |  |
| O=C(COc1ccc(Cl)cc1Cl)Nc1ccc2oc(-c3ccncc3)nc2c1 | > 5000 | > 5000 |  |  |  |  |  |
| C[C@H](Oc1cccc([N+](=O)[O-])c1Cl)C(=O)Nc1ccc2oc(-c3ccncc3)nc2c1 | 2.3 | > 5000 |  | 190 | 6 |  | CC50 at 72 h [9]: > 50000 nM; CC50 at 72 h [10]: > 50000 nM; CC50 at 72 h [11]: > 50000 nM; CC50 at 72 h [12]: > 50000 nM |
| CC(Oc1ccc(Cl)cc1)C(=O)Nc1ccc2oc(-c3ccncc3)nc2c1 (stereo not given) | 105 | > 5000 |  |  | 118 |  |  |
| CC(Oc1c(Cl)cccc1Cl)C(=O)Nc1ccc2oc(-c3ccncc3)nc2c1 (stereo not given) | > 5000 | > 5000 |  |  |  |  |  |
| C[C@H](Oc1cccc(C(F)(F)F)c1Cl)C(=O)Nc1ccc2oc(-c3ccncc3)nc2c1 | 9 | > 5000 |  | 800 | 52 |  |  |
| C[C@H](Oc1cccc2ccccc12)C(=O)Nc1ccc2oc(-c3ccc[nH]3)nc2c1 | 26 | > 5000 | 1700 | 1000 | 50 | 1.7 |  |
| CC(Oc1ccc(Cl)cc1Cl)C(=O)Nc1ccc2oc(-c3cccnc3)nc2c1 (stereo not given) | 150 | > 5000 |  |  | 600 |  |  |
| CC(C)C(Oc1cccc2ccccc12)C(=O)Nc1ccc2oc(-c3ccncc3)nc2c1 (stereo not given) | 24 | > 5000 |  |  | 57 |  |  |
| C[C@@H](C(=O)Nc1ccc2oc(-c3ccncc3)nc2c1)c1cccc(Cl)c1Cl | 60 | > 5000 |  |  |  |  | t1/2 [7]: 25 min; t1/2 [8]: 130 min |
| CC(Oc1ccc(Cl)cc1Cl)C(=O)Nc1ccc2oc(-c3ccccc3)nc2c1 (stereo not given) | > 5000 | > 5000 |  |  |  |  |  |
| C[C@H](Oc1cccc(Cl)c1Cl)C(=O)Nc1ccc2oc(-c3cncs3)nc2c1 | 1.4 | > 5000 | 3300 | 200 | 2.3 | 15 | t1/2 [7]: 7 min; t1/2 [8]: 11 min |
| C[C@H](Oc1cccc(Cl)c1Cl)C(=O)Nc1ccc2nc(-c3cncs3)oc2c1 | 7 | > 5000 |  |  | 60 |  |  |
